# Sampled rows, rich in hits. Any-hit rate of the full collection: about 2.1%.
# CCR6 antag = blocks CCL20-driven beta-arrestin recruitment at human CCR6; P51684; CHO-K1 CCR6 PathHunter beta-arrestin, luminescence, CCL20-stimulated; inhibition, % at 20 µM; hit rate 0.49% among 340,000; AID 493098;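 active = compounds whose inhibition of the agonist-driven luminescence signal at 20 µM reaches about 50%, limit read from the data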;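 also: cells stimulated with CCL20 at 14 nM final; plate controls were DMSO with CCL20 for no effect and DMSO without agonist for full effect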
# CXCR6 inh = inhibitors of human CXCR6 receptor. inhibition, % at 20 µM. CHO-K1 PathHunter CXCR6 beta-arrestin, luminescence. hit rate 0.36% among 360,000. AID 602244; in the data active = inhibition above about 34%, passing the limit was not always enough;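 also: antagonist mode with CXCL16 agonist at 10 nM final; 0% = 10 nM CXCL16 with DMSO and 100% = unstimulated wells without agonist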
# EBI2 block = EBI2 (human) antagonism | P32249 | EBI2 beta-arrestin recruitment, luminescence, 7a,25-OHC stimulated | inhibition, % at 5 µM | hit rate 0.81% among 360,000 | AID 651636; in the data active = inhibition above about 38%;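 also: enzyme fragment complementation signal reports receptor beta-arrestin coupling in cells; 0% = agonist plus DMSO wells and 100% = wells without agonist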
# Target sequence (P32249 whole entry, looked up, the tested form may be a part): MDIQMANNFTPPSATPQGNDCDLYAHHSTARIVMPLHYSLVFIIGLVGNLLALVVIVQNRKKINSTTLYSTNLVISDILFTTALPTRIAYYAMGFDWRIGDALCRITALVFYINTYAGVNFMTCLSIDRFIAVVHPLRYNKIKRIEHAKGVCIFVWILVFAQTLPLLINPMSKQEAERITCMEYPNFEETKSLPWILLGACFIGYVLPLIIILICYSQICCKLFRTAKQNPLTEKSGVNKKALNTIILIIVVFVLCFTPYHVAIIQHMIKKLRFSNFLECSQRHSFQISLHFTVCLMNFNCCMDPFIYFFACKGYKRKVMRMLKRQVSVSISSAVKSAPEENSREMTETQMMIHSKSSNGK
# APJ antagonist = blocks the human apelin receptor APJ | P35414 | CHO-K1 APJ beta-arrestin complementation, luminescence | inhibition, % at 20 µM | hit rate 0.32% among 330,000 | AID 2521;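 active = inhibition above about 40% at 20 µM, limit read from the data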;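 also: cells challenged with 10 nM apelin-13 agonist together with compound; plate controls were apelin-13 plus DMSO wells for no effect and DMSO wells lacking apelin-13 for full effect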
# APJ ag = activates the human apelin receptor APJ. activation, % at 20 µM. P35414. AID 2520. CHO-K1 APJ PathHunter beta-arrestin, luminescence; 0% DMSO wells, 100% apelin. hit rate 0.11% among 330,000;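 active = activation more than six SD over the plate average, tested at 20 µM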;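 also: 0% = DMSO alone and 100% = apelin-13 at 10 nM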
#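 Test system – PathHunter CHO-K1 APJ (AGTRL-1) beta-arrestin reporter cells · Input – 1000 cells/well · Compound – single test compound dose, 20 µM final, 1% DMSO · Times – compound stimulation 90 min at 25 °C, detection 60 min · Technique – beta-gal luminescence · Read-out basis – APJ–arrestin association signal · Control set – negative DMSO alone, positive Apelin-13 at 10 nM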
# m5-HT2A agonist = agonists of mouse serotonin 5-HT2A receptor (HTR2A) | P35363 | CHO-K1 mHTR2A beta-arrestin complementation, luminescence; percent of 30 µM serotonin response | activation, % at 7.6 µM | hit rate 0.66% among 360,000;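 active = activation above a run cutoff, the mean activation of all tested compounds plus 3 SD, cut at about 14% in these data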;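 also: 0% = plate median of compound wells and 100% = 30 µM serotonin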
# MOR ag counter = activates human mu opioid receptor in HTR2A counterscreen | activation, % at 9.3 µM | hit rate 5.3% among 2,300 | shares compounds with m5-HT2A agonist | U2OS OPRM1 beta-arrestin PathHunter, luminescence; DMSO 0%, DAMGO 9.3 µM 100%;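 active = mean activation above the mean of DMSO-only wells plus 3 SD, cut at about 0.5% in these data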
# m5-HT2A ag conf = confirmation of mouse HTR2A serotonin receptor agonists | shares compounds with m5-HT2A agonist | CHO-K1 PathHunter beta-arrestin recruitment, luminescence; DMSO 0%, 30 µM serotonin 100% | activation, % at 7.6 µM | hit rate 19% among 2,300;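 active = mean activation across triplicates above the hit threshold derived in the original primary screen, cut at about 15% in these data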
# * hit, by the source's call; · = no result shown.
SMILES,CCR6 antag,CXCR6 inh,EBI2 block,APJ antagonist,APJ ag,m5-HT2A agonist,MOR ag counter,m5-HT2A ag conf
COc1ccc(S(=O)(=O)NCC2CCCN(C(=O)c3cccnc3C)C2)cc1 (centres undefined),6,-1,-4,-13,0,15*,0,3
COc1cccc(CNC(=O)c2nnn(CC(=O)Nc3cccc(C)c3)c2N)c1,9,-3,-3,-17,-2,18*,0,-3
CC(C(=O)Nc1cccc(S(=O)(=O)N2CCOCC2)c1)N1CCN(C/C=C/c2ccccc2)CC1 (centres undefined),3,-4,-8,4,1,17*,-1,21*
COc1cc(C2N(c3cccc(Cl)c3)C(=O)C3CCCN32)cc(OC)c1OC (centres undefined),-11,0,-3,2,1,21*,-1,1
COc1ccccc1OCCn1ccnc1,-3,2,-3,-8,-2,16*,-1,-6
CCOC(=O)N1CCN(C(=O)c2ccc(Cl)c(NC(=O)c3cccs3)c2)CC1,4,5,6,-4,-1,-2,·,·
O=C(CCN1CCN(c2ccccc2)CC1)N/N=C/c1ccccc1OC(F)F,-3,10,6,9,-3,17*,0,50*
CN(CC(=O)Nc1cccnc1)S(=O)(=O)c1ccc(Br)cc1,-4,0,-3,4,0,17*,-1,-4
O=C(N/N=C/c1ccncc1)C1CC1(c1ccccc1)c1ccccc1 (centres undefined),11,6,1,8,1,3,·,·
COc1ccc2c(c1)CC/C2=N\NC(=O)c1ccccc1,18,4,-10,-4,-2,15*,-1,-2
COc1ccc(C2=CC(=O)C[C@H](CN3C(=O)c4ccccc4C3=O)N(C(=O)OC(C)(C)C)O2)cc1,0,8,16,·,·,15*,-1,-5
Clc1ccc(-n2cccc2)cn1,4,3,8,-8,-2,-1,·,·
CCOC(=O)c1ccccc1NC(=O)CN1CCC(n2nnc3cc(C(F)(F)F)ccc32)CC1,6,14,23,0,1,1,·,·
Cc1cccc(NC(=O)CSc2nnc(-c3ccco3)n2CC2CCCO2)n1 (centres undefined),9,-3,0,-5,0,15*,-1,-5
COc1cc(C)c(C)cc1S(=O)(=O)n1c(C)nc2ccccc21,13,2,-14,9,0,-6,·,·
O=C(COC(=O)C1CCC1)Nc1ccc(Cl)cn1,12,3,5,5,-2,8,·,·
COc1ccc(/C=C/C(=O)NCc2cccnc2)cc1,-8,5,13,-4,0,-1,·,·
COc1ccc(NC(=O)Cn2nnc(C(=O)NCc3cccs3)c2N)cc1,1,6,-20,6,2,15*,-1,-1
O=C(COc1ccccc1Cl)NCC(c1cccs1)N1CCOCC1 (centres undefined),16,0,4,-55,-3,-1,·,·
C=C(C)c1cccc(C(C)(C)NC(=O)Nc2ccc(Cl)cn2)c1,9,-8,10,1,-1,30*,0,18*
COC(=O)CSc1[nH]c(=O)cc(C)c1C#N,-10,-10,-6,23,-3,17*,0,-3
CCOC(=O)c1ccc(NC(=O)C23CCC(C)(C(=O)O2)C3(C)C)cc1 (centres undefined),-13,1,-2,17,0,18*,-1,-4
Cc1cc(=O)n2[nH]c(=O)c(N=Nc3ccccc3)c2[nH]1,28,18,3,25,-2,1,·,·
O=C(NC(=O)N1CCN(c2cccc(Cl)c2)CC1)c1ccc(Cl)cc1,11,4,0,5,1,5,·,·
CC(C)CN(C(=O)CSc1nncn1-c1ccccc1)c1c(N)n(CC(C)C)c(=O)[nH]c1=O,2,-5,-7,-26,-2,16*,-1,0
SMILES,CCR6 antag,CXCR6 inh,EBI2 block,APJ antagonist,APJ ag,m5-HT2A agonist,MOR ag counter,m5-HT2A ag conf
CC(=O)N1c2ccc(S(=O)(=O)N3CCC(C(=O)N4CCN(c5cccc(C(F)(F)F)c5)CC4)CC3)cc2CC1C (centres undefined),22,2,20,8,11,0,·,·
O=S(=O)(c1cccc2cccnc12)N1CCOCC1,6,6,4,25,-1,21*,-1,-2
COc1ccccc1C(=O)NC(=O)COC(=O)C1(C)CC1(Cl)Cl (centres undefined),12,0,-1,9,-5,18*,-1,-5
C=C(C)CN(CC)CCC(=O)Nc1ccc(OC)cc1OC,0,-13,-11,-35,0,-1,·,·
Cc1ccc(S(=O)(=O)c2cc3ccc(O)cc3oc2=O)cc1C,-41,-28,-12,-10,7,3,·,·
O=C1CSc2ccc(S(=O)(=O)NCc3ccc(F)cc3)cc2N1,-6,-11,-6,-14,4,1,·,·
COC(=O)c1cccc(NC(=O)Nc2ccc(Cl)cc2Cl)c1,-6,-9,-10,-13,-4,-1,·,·
CSc1nc(C)cc(NC(N)=O)n1,-2,7,-7,9,-8,15*,0,0
CCCN1CN(Cc2ccccc2)CNC1=S,16,-2,-13,-13,-6,4,·,·
C=CC(=O)N1C/C=C\C(c2ccc(OC)cc2)N(Cc2ccc(F)cc2)C(=O)C1 (centres undefined),-1,-4,-8,18,1,5,·,·
CCC1SC2=NC(C)=C(C(=O)OC)C(c3ccc(C)cc3)N2C1=O (centres undefined),8,1,7,12,-3,4,·,·
O=C(NCCO)c1nc(NCCO)c2ccccc2n1,10,-4,-12,4,-3,3,·,·

# Source: PubChem BioAssay (several laboratories)
